Reference: ChEMBL document CHEMBL1255570, “Click-chemistry-derived triazole ligands of arginine-glycine-aspartate (RGD) integrins with a broad capacity to inhibit adhesion of melanoma cells and both in vitro and in vivo angiogenesis” (J Med Chem, 2010)

Tests used:
[1] = target: Integrin alpha-V/beta-3 (Homo sapiens, UniProt P05106+P06756); experiment: Displacement of [125I]echistatin from human integrin alphaVbeta3; format: protein-complex assay
Method in brief: (§1)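 Solid-phase competition binding to αvβ3 and αvβ5 purified from human placenta. Receptors coated overnight at 4 °C (αvβ3 at 500 ng/mL, αvβ5 at 1000 ng/mL) in Tris pH 7.4 buffer with Ca2+, Mg2+ and Mn2+, then blocked with 1% BSA. [125I]echistatin used at 0.05 nM (αvβ3) or 0.1 nM (αvβ5) against test compound from 100 μM to 0.01 nM. Incubation 3 h at room temperature, in triplicate. Nonspecific binding defined with 1 μM unlabeled echistatin. IC50 taken as 50% inhibition of radioligand binding.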

[2] = target: Integrin alpha-V/beta-5 (Homo sapiens, UniProt P06756+P18084); experiment: Displacement of [125I]echistatin from human integrin alphaVbeta5; format: protein-complex assay; method in brief: as §1
Sequence of Integrin alpha-V/beta-5 (P06756 31-889 limits assumed): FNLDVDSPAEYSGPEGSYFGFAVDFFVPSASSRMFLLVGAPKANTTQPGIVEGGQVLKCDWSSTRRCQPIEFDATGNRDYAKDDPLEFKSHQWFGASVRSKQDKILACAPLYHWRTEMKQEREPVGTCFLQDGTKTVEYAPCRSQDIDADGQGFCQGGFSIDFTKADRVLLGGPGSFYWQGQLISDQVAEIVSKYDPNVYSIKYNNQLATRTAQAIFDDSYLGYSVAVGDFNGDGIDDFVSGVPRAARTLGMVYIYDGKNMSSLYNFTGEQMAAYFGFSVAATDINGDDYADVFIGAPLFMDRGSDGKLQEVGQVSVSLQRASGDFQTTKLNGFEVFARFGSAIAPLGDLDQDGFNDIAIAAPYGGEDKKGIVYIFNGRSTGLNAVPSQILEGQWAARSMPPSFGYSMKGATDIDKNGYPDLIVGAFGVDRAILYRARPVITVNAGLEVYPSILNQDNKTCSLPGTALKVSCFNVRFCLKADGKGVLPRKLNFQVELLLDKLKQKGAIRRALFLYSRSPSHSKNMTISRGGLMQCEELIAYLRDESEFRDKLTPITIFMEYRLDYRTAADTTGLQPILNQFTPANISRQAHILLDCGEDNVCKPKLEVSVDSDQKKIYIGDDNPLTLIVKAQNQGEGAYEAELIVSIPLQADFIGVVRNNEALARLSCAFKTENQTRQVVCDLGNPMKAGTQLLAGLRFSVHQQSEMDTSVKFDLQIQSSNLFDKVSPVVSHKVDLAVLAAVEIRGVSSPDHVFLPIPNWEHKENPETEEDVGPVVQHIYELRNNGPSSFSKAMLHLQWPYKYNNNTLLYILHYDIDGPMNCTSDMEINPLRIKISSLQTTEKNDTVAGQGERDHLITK
Sequence of Integrin alpha-V/beta-5 (P06756 891-1048 limits assumed): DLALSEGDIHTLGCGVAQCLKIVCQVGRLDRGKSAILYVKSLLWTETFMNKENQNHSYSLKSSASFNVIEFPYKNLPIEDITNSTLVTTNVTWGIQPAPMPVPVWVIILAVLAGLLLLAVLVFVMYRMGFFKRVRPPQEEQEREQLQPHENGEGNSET
Sequence of Integrin alpha-V/beta-5 (P18084 24-799 limits assumed): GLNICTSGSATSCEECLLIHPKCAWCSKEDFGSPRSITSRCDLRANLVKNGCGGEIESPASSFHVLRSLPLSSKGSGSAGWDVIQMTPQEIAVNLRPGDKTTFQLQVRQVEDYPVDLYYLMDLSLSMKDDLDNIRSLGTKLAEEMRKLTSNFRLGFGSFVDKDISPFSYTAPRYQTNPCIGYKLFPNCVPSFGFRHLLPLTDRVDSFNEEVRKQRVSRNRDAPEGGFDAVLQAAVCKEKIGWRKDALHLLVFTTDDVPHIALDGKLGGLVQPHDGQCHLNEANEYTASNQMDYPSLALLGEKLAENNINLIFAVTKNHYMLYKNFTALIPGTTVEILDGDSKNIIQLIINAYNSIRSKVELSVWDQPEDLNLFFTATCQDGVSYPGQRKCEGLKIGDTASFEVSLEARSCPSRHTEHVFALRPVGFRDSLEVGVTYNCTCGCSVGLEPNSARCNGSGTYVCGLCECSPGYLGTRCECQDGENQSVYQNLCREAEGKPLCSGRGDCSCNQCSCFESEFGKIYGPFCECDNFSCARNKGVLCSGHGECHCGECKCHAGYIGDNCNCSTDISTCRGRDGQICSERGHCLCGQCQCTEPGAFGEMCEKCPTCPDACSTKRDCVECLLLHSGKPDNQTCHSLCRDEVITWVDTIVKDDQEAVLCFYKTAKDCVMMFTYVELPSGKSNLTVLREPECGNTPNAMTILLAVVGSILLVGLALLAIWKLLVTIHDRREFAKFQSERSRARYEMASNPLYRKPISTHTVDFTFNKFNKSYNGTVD

Sequence of Integrin alpha-V/beta-3 (P05106 27-788 limits assumed): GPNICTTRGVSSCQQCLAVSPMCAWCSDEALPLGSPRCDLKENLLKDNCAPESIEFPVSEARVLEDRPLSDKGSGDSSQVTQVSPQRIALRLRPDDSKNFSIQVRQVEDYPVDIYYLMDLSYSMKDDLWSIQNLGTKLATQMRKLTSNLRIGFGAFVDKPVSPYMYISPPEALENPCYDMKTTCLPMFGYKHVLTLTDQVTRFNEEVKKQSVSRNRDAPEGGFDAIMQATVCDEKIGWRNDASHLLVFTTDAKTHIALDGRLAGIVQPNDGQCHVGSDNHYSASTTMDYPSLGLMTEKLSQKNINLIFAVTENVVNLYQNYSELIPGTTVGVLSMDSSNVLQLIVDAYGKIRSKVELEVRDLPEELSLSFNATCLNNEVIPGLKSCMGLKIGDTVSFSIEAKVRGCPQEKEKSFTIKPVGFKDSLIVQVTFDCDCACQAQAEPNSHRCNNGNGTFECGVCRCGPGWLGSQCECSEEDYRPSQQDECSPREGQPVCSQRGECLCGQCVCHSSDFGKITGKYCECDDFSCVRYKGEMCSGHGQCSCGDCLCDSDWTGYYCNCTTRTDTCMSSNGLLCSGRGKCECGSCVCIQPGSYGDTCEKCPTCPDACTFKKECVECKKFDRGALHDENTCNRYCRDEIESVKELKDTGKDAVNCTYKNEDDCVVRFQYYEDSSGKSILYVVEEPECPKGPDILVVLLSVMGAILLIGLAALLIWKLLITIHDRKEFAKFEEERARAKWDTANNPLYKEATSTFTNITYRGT
Sequence of Integrin alpha-V/beta-3 (P06756 31-889 limits assumed): as the sequence (P06756 31-889 limits assumed) above
Sequence of Integrin alpha-V/beta-3 (P06756 891-1048 limits assumed): as the sequence (P06756 891-1048 limits assumed) above

Row | IC50 [1] | IC50 [2] | Structure (SMILES)
1 | > 10 µM | > 10 µM | NC(N)=NCc1cn(CC(=O)N(CC(=O)O)c2ccccc2)nn1
2 | > 10 µM | > 10 µM | N=C(N)NCCc1cn(CC(=O)N(CC(=O)O)c2ccccc2)nn1
3 | > 10 µM | > 10 µM | NC(N)=NCCCc1cn(CC(=O)N(CC(=O)O)c2ccccc2)nn1
4 | > 10 µM | > 10 µM | N=C(N)N1CCN(CCc2cn(CC(=O)N(CC(=O)O)c3ccccc3)nn2)CC1
